Assay results reported in ChEMBL document CHEMBL1127790, “Photodynamic antitumor agents: beta-methoxyethyl groups give access to functionalized porphycenes and enhance cellular uptake and activity” (J Med Chem, 1994).

How the values were obtained:
[1] = species on record: Mus musculus; assay: Tested for phototoxic activity of compound on SSK2 cultivated murine fibrosarcoma cells; assay type: ADME, cell-based; conditions: light or radiation study, read-out: LD50 (the source's name)
Method in brief: (§1)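 SSK2 murine fibrosarcoma cells (C3H origin), 3 × 10^5 cells/dish after 18 h attachment, incubated 4 h at 37 °C/5% CO2 with sensitizer in DPPC liposomes (DPPC/sensitizer 100:1) diluted in MEM. Cells washed, irradiated in PBS with laser light at 20 mW/cm2 for 250 s (5 J/cm2), then kept 18 h in MEM/10% FCS. Viability by trypan blue exclusion, as percent of MEM-only controls, ≥5 dishes per point. LD50 in incubation medium by probit analysis.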

[2] = species on record: Mus musculus; assay: Cellular uptake kinetics of Porphycenes saturation cell level (cs) in SSK2 murine fibrosarcoma cells; assay type: ADME
Method in brief: (§2)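 Murine fibrosarcoma cells (SSK2, C3H mouse-derived; MEM/5% FCS, 37 °C, 5% CO2), 2.5 × 10^5 plated and grown 18 h. Then 2 µM porphycene in DOPC liposomes diluted in MEM, incubated at 37 °C for varying times. Cells washed, trypsinized, counted, pelleted. Extraction with methanol then acetonitrile containing diphenylanthracene internal standard. Fluorescence read at ex 370 nm against calibration plots. Saturation level from monoexponential fit.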

[3] = species on record: Mus musculus; assay: Cellular uptake kinetics of Porphycenes saturation cell level (cs) in SSK3 murine fibrosarcoma cells; assay type: ADME; method in brief: as §2
[4] = species on record: Mus musculus; assay: Tested for phototoxic activity of compound on SSK3 cultivated murine fibrosarcoma cells; assay type: ADME, cell-based; conditions: light or radiation study, read-out: LD50 (the source's name)
[5] = Cellular uptake kinetics of Porphycenes saturation cell level (cs); assay type: ADME; method in brief: as §2
[6] = species on record: Mus musculus; assay: Tested for Photodynamic activity of Sensitizers for cultivated SSK2 cells; assay type: ADME, cell-based; conditions: read-out: LD50 (the source's name); method in brief: as §1
[7] = (§3) Tested for Photodynamic activity of Sensitizers, lethal dose concentration in incubation media as obtained by probit analysis of SSK3 fibrosarcoma cells; assay type: ADME; conditions: Mus musculus, light or radiation study; read-out: LD50 (the source's name); method in brief: as §1
[8] = species on record: Mus musculus; assay: Cellular uptake kinetics of Porphycenes saturation cell level (cs)in SSK2 murine fibrosarcoma cells; assay type: ADME; method in brief: as §2
[9] = species on record: Mus musculus; assay: as §3; assay type: ADME, cell-based; conditions: in vivo, read-out: LD50 (the source's name); method in brief: as §1

CCCC1=Cc2nc1ccc1[nH]c(cc1CCC)c1nc(c(OC(C)=O)cc3[nH]c2cc3CCC)C(CCC)=C1
CC50 [1]: 110 nM | Cell saturation [2]: 1.2 pM (10e5*cells)-1

CCCC1=Cc2nc1ccc1[nH]c(cc1CCOC)c1nc(ccc3[nH]c2cc3CCC)C(CCOC)=C1
Cell saturation [3]: 14 pM (10e5*cells)-1

CCCC1=Cc2nc1ccc1[nH]c(cc1CCC)c1nc(ccc3[nH]c2cc3CCC)C(CCC)=C1
Cell saturation [2]: 1.5 pM (10e5*cells)-1

COCCC1=Cc2nc1ccc1[nH]c(cc1CCOC)c1nc(ccc3[nH]c2cc3CCOC)C(CCO)=C1
CC50 [4]: 9.1 nM | Cell saturation [5]: 9.3 pM (10e5*cells)-1 | CC50 [1]: 90 nM

CCCC1=Cc2nc1ccc1[nH]c(cc1CCO)c1nc(ccc3[nH]c2cc3CCC)C(CCO)=C1
Cell saturation [3]: 26 pM (10e5*cells)-1

COCCC1=Cc2nc1ccc1[nH]c(c3nc(ccc4[nH]c2cc4CCOC)C(CCOC)=C3)c2c(C(=O)OC)c(C(=O)O)ccc12
CC50 [6]: 130 nM | CC50 [7]: 13 nM | Cell saturation [5]: 7.3 pM (10e5*cells)-1

COCCC1=Cc2nc1ccc1[nH]c(cc1CCOC)c1nc(ccc3[nH]c2cc3CCOC)C(CCOC)=C1
CC50 [1]: 8.5 nM | Cell saturation [8]: 9.3 pM (10e5·cells)-1

C=CC1=C(C)c2cc3[nH]c(cc4nc(cc5[nH]c(cc1n2)c(C)c5CCC(=O)O)C(CCC(=O)O)=C4C)c(C)c3C=C [PROTOPORPHYRIN DISODIUM]
CC50 [6]: 19000 nM | CC50 [9]: 1900 nM
